The test system of one data set is arterial thrombosis. The experiment in a line: Rat model of arterial thrombosis. In kind it is in vivo. Conditions: intravenously, 10 min prior to induction of arterial thrombosis, rats. The method in brief: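 Wistar rats were anaesthetised with pentobarbital (40 mg/kg i.p.) on a 37 °C heated table. Right common carotid artery was stimulated at 1 mA for 10 min via an anode under the artery and a subcutaneous hind-limb cathode.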

A further data set concerns the target recombinant human PDIA1 (Homo sapiens, UniProt P07237). The experiment in a line: Enzymatic insulin reduction. As to conditions: for IC50: PDIA1 IC50, insulin reduction assay, full-length PDIA1 6 µg/ml (96 nM), pH 7.6, 37 °C. In kind it is biochemical.
Data set [1] can be described thus: Basal cytotoxicity test, neutral red uptake. In kind it is cell-based. As to conditions: mouse, Balb/c 3T3 mouse embryo fibroblast cells.
A further data set deals with CaCo-2 cells. The experiment in a line: 72 h proliferation inhibition test. In kind it is cell-based, human. Conditions: SRB.
For a further data set, the system named is HT-29 cells. The experiment in a line: 72 h proliferation inhibition test. In kind it is cell-based, human. As to conditions: SRB.
The target of data set [2] is PDIA1a domain (residues 18–137) of human PDIA1 (Homo sapiens, UniProt P07237). The experiment in a line: Insulin turbidity assay with recombinant PDIA1a domain. In kind it is biochemical. As to conditions: read-out: PDIA1a IC50 (insulin reduction); PDIA1a domain 8 µg/ml. The method in brief: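 PDIA1a domain (human residues 18–137) was expressed in E. coli BL21(DE3) with an N-terminal His6-tag/TEV site, then purified by Ni affinity and size exclusion. Turbidity assay: 8 µg/ml protein in 0.1 mM potassium phosphate pH 7.6 and 2 mM EDTA, with 0.08 mM DTT during preincubation. Insulin with DTT was added to final 0.15 mM insulin and 0.16 mM DTT.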
PDIA1a domain (residues 18–137) of human PDIA1, sequence (P07237 18-137): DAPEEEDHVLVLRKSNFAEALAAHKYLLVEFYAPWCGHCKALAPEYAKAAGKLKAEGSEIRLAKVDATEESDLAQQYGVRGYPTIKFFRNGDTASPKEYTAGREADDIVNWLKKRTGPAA

The target in another data set is T1, recombinant human PDIA3 (Homo sapiens, UniProt P30101).
T1 sequence (P30101 25-505): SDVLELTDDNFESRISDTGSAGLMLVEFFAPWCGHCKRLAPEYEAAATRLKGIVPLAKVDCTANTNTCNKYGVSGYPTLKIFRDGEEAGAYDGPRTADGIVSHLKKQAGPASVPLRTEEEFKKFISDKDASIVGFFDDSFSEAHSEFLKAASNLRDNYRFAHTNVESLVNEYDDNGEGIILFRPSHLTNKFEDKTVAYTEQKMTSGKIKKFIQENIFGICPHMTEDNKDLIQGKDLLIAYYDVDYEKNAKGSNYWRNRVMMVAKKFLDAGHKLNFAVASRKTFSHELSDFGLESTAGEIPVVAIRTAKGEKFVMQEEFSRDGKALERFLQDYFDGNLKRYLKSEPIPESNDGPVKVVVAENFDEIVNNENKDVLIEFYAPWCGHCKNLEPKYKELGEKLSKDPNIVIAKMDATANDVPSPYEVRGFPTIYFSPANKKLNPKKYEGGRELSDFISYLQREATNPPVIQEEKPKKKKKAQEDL
The experiment in a line: Enzymatic insulin reduction. In kind it is biochemical. A digest of the protocol:
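Recombinant human PDIA3 (E. coli-expressed), 12 µg/ml (205 nM), was preincubated with test compound in 0.1 mM phosphate buffer pH 7.6, 2 mM EDTA and 0.08 mM DTT. Final DMSO was below 1%. Reaction was started with insulin plus DTT (final 0.15 mM insulin, 0.16 mM DTT). β-chain aggregation turbidity was read at 650 nm for 60 min at 37 °C.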

Twelve molecules from PMC10120451 (Journal of Enzyme Inhibition and Medicinal Chemistry, 2023) can be followed below.

Values after ≈ are worked out from the molar mass of the structure shown. Where only a bound is given, the exact number is not on record here.

recombinant human PDIA1, sequence (P07237 18-508): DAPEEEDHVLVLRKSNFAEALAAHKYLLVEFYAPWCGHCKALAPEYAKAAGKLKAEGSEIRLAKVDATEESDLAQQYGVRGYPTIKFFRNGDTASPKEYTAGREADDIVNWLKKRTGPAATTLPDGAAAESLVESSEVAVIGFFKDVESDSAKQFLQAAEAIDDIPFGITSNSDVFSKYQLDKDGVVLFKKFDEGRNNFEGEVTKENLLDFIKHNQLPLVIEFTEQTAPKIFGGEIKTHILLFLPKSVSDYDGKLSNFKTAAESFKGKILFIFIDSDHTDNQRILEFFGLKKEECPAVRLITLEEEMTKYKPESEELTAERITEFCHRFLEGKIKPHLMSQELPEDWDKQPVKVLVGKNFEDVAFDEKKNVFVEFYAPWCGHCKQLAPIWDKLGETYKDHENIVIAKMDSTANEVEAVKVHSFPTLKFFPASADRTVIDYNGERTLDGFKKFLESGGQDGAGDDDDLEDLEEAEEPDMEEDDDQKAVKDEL

On to `O=c1c(O[C@@H]2O[C@H](CO)[C@@H](O)[C@H](O)[C@H]2O)c(-c2ccc(O)c(O)c2)oc2cc(O)cc(O)c12` [isoquercetin], for which the “effect on arterial thrombus formation (thrombus weight)” value in the data set on arterial thrombosis is “only tended to reduce thrombosis”.
Turning to `CC(=O)C1CN1S(=O)(=O)c1ccc(C)cc1` (stereo not drawn) [Compound C-3263, 1-[1-(p-tolylsulphonyl)aziridin-2-yl]ethanone], the IC50 at recombinant human PDIA1 amounted to 15.6 ± 0.8 µM. Moreover, in data set [1], the IC50 at 24 h worked out at 8 ± 1 µM.
For the molecule `O=C(C1CC1)N1CCN(Cn2sc3ccccc3c2=O)CC1` [LOC14], in the data set on CaCo-2 cells, the “IC50, 72-h antiproliferative assay, CaCo-2” value is recorded as 9.12 ± 3.4 µg/mL (≈ 28.7 µM). Besides, the “IC50, 72-h antiproliferative assay, HT-29” value in the data set on HT-29 cells stood at 12.64 ± 8.4 µg/mL (≈ 39.8 µM).
On to PACMA31, for which the IC50 in data set [2] worked out at 18.3 ± 0.7 µM.
For the molecule `Cc1ccc(S(=O)(=O)N2CC2C=O)cc1` (stereo not drawn) [Compound C-3262, 1-(p-tolylsulphonyl)aziridine-2-carbaldehyde], the IC50 at 24 h in data set [1] came to 4 ± 0.2 µM.
Same read-out and setting: under `CCCCc1ccc(S(=O)(=O)N2CC2C(C)=O)cc1` (stereo not drawn) [Compound C-3272, 1-[1–(4-Butylphenyl)sulphonylaziridin-2-yl]ethanone] stands under 1 µM.
As for `COc1ccc(N2C(=O)/C(=C\c3ccc([N+](=O)[O-])s3)SC2=S)cc1` [CCF642], the half-maximal inhibitory concentration (IC50) in data set [2] was 13 ± 0.6 µM. Further, the “IC50, 72-h antiproliferative assay, CaCo-2” value in the data set on CaCo-2 cells is recorded as 0.41 ± 0.1 µg/mL (≈ 1.08 µM). Also, the “IC50, 72-h antiproliferative assay, HT-29” value with HT-29 cells was determined as 0.41 ± 0.05 µg/mL (≈ 1.08 µM).
As for `CCCCc1ccc(S(=O)(=O)N2CC2C=O)cc1` (stereo not drawn) [Compound C-3273, 1–(4-Butylphenyl)sulphonylaziridine-2-carbaldehyde], the half-maximal inhibitory concentration (IC50) was 3.2 ± 0.2 µM at recombinant human PDIA1 and 5.4 ± 0.2 µM at recombinant human PDIA3. Moreover, the IC50 at 24 h in data set [1] is under 1 µM.
Regarding `C[C@@H]1O[C@@H](OC[C@H]2O[C@@H](Oc3c(-c4ccc(O)c(O)c4)oc4cc(O)cc(O)c4c3=O)[C@H](O)[C@@H](O)[C@@H]2O)[C@H](O)[C@H](O)[C@H]1O` [rutin], the values for the IC50 on recombinant human PDIA1 and at recombinant human PDIA3 were 4 ± 0.3 µM and over 200 µM, respectively. Besides, the “effect on arterial thrombus formation (thrombus weight)” value in the data set with arterial thrombosis was “significantly inhibited arterial thrombus formation”.
Turning to `Cc1ccc(S(=O)(=O)N2CC2C#N)cc1` (stereo not drawn) [Compound C-3314, 1-(p-tolylsulphonyl)aziridine-2-carbonitrile], the IC50 on recombinant human PDIA3 was 188 ± 7.5 µM. The same molecule displayed an IC50 at 24 h in data set [1] of 52 ± 3 µM.
With `NC(=O)C1CN1` (stereo not drawn) [Leakadine, 2-carbamoylaziridine], at recombinant human PDIA1 (read-out: Inhibition of PDIA1 activity), the inhibition at 1000 µM was about 30%.
`Cc1ccc(S(=O)(=O)N2CC2C(=O)O)cc1` (stereo not drawn) [Compound C-3612, Lithium 1-tosylaziridine-2-carboxylate] came in with an IC50 at 24 h in data set [1] of 2610 ± 89 µM.

The term IC50 denotes the midpoint of a concentration-inhibition curve. The inhibition is the drop in the measured response relative to a control, in per cent.
